Experimental data as given in ChEMBL document CHEMBL3046169, “Synthesis and bioactivity study of 2-acylamino-substituted N'-benzylbenzohydrazide derivatives” (2012).
≈ marks a conversion by molar mass, not a printed value. Calls of active or inactive are those of the source. The calls are words filed in the database; no cut-off is given here.

Key:
Aphis gossypii [1] = test: Pesticidal activity against Aphis gossypii (cotton aphid) third-instar nymphae grown on tender Hibiscus syriacus leaves assessed as pest mortality at 2 mg/L measured 24 hr post compound exposure; format: functional; settings: in Hibiscus syriacus
Method in brief: (§1)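 Leaf-dip bioassay: over 30 healthy apterous third-instar nymphs on tender Hibiscus syriacus leaves dipped 5 s in compound diluted in distilled water with 0.05% Triton X-100, excess fluid removed. Held in illumination box at 25 ± 1 °C; mortality scored after 24 h. Tests in triplicate.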

Tetranychus cinnabarinus [2] = test: Pesticidal activity against Tetranychus cinnabarinus (carmine spider mite) third- instar larvae grown on Phaseolus vulgaris leaves assessed as pest mortality at 50 mg/L measured 48 hr post compound exposure; format: functional
Method in brief: (§2)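 More than 20 third-instar mite larvae on Phaseolus vulgaris leaves dipped 5 s in compound solutions (water with 0.05% Triton X-100), excess liquor removed. Larvae held at 25 ± 1 °C in illumination box; mortality read at 48 h. Primary screen at 600 mg L⁻¹, follow-up at 400, 200, 100, 50 and 25 mg L⁻¹ with LC50 calculated. Triplicate tests.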

Plutella xylostella [3] = test: Pesticidal activity against Plutella xylostella (diamondback moth) second-instar larvae grown on cruciferous vegetables leaves leaves as pest mortality at 0.2 mg/L measured 48 hr post compound exposure; format: functional
Method in brief: (§3)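 Over 20 second-instar larvae on cruciferous vegetable leaves dipped 5 s in compound diluted in distilled water containing 0.05% Triton X-100, excess liquid removed. Kept in illumination box at 25 ± 1 °C; mortality recorded 48 h after treatment. Each test in triplicate.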

Tetranychus cinnabarinus [4] = test: Pesticidal activity against Tetranychus cinnabarinus (carmine spider mite) third- instar larvae grown on Phaseolus vulgaris leaves assessed as pest mortality at 400 mg/L measured 48 hr post compound exposure; format: functional; method in brief: as §2
Aphis gossypii [5] = test: Pesticidal activity against Aphis gossypii (cotton aphid) third-instar nymphae grown on tender Hibiscus syriacus leaves assessed as pest mortality at 200 mg/L measured 24 hr post compound exposure; format: functional; settings: in Hibiscus syriacus; method in brief: as §1
Tetranychus cinnabarinus [6] = test: Pesticidal activity against Tetranychus cinnabarinus (carmine spider mite) third- instar larvae grown on Phaseolus vulgaris leaves assessed as pest mortality at 100 mg/L measured 48 hr post compound exposure; format: functional; method in brief: as §2
Tetranychus cinnabarinus [7] = test: Pesticidal activity against Tetranychus cinnabarinus (carmine spider mite) third- instar larvae grown on Phaseolus vulgaris leaves assessed as pest mortality at 25 mg/L measured 48 hr post compound exposure; format: functional; method in brief: as §2
Tetranychus cinnabarinus [8] = test: Pesticidal activity against Tetranychus cinnabarinus (carmine spider mite) third- instar larvae grown on Phaseolus vulgaris leaves assessed as pest mortality measured 48 hr post compound exposure; format: functional; method in brief: as §2
Tetranychus cinnabarinus [9] = test: Pesticidal activity against Tetranychus cinnabarinus (carmine spider mite) third- instar larvae grown on Phaseolus vulgaris leaves assessed as pest mortality at 200 mg/L measured 48 hr post compound exposure; format: functional; method in brief: as §2
Tetranychus cinnabarinus [10] = test: Pesticidal activity against Tetranychus cinnabarinus (carmine spider mite) third- instar larvae grown on Phaseolus vulgaris leaves assessed as reduction in larval movement at 25 to 400 mg/L measured 1 hr post compound exposure; format: functional, organism-based
Method in brief: (§4)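 Mite larvae (>20 third-instar on Phaseolus vulgaris leaves) leaf-dipped 5 s in compound at 400, 200, 100, 50 or 25 mg L⁻¹ in water with 0.05% Triton X-100, kept at 25 ± 1 °C. Movement of larvae observed at 1 h; corpse colour change to black observed at 48 h after treatment.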

Aphis gossypii [11] = test: Pesticidal activity against Aphis gossypii (cotton aphid) third-instar nymphae grown on tender Hibiscus syriacus leaves assessed as pest mortality at 600 mg/L measured 24 hr post compound exposure; format: functional; settings: in Hibiscus syriacus; method in brief: as §1
Tetranychus cinnabarinus [12] = test: Pesticidal activity against Tetranychus cinnabarinus (carmine spider mite) third- instar larvae grown on Phaseolus vulgaris leaves assessed as conversion of corpus colour to black at 25 to 400 mg/L measured 48 hr post compound exposure; format: functional, organism-based; method in brief: as §4
Plutella xylostella [13] = test: Pesticidal activity against Plutella xylostella (diamondback moth) second-instar larvae grown on cruciferous vegetables leaves leaves as pest mortality at 600 mg/L measured 48 hr post compound exposure; format: functional; method in brief: as §3
Tetranychus cinnabarinus [14] = test: Pesticidal activity against Tetranychus cinnabarinus (carmine spider mite) third- instar larvae grown on Phaseolus vulgaris leaves assessed as pest mortality at 600 mg/L measured 48 hr post compound exposure; format: functional; method in brief: as §2

Row | Structure (SMILES) | mortality at 2 µg/mL (Aphis gossypii [1]) [%] | mortality at 50 µg/mL (Tetranychus cinnabarinus [2]) [%] | mortality at 0.2 µg/mL (Plutella xylostella [3]) [%] | mortality at 400 µg/mL (Tetranychus cinnabarinus [4]) [%] | mortality at 200 µg/mL (Aphis gossypii [5]) [%] | mortality at 100 µg/mL (Tetranychus cinnabarinus [6]) [%] | mortality at 25 µg/mL (Tetranychus cinnabarinus [7]) [%] | LC50 (Tetranychus cinnabarinus [8]) [µg/mL] | mortality at 200 µg/mL (Tetranychus cinnabarinus [9]) [%] | Activity (Tetranychus cinnabarinus [10]) | mortality at 600 µg/mL (Aphis gossypii [11]) [%] | Activity (Tetranychus cinnabarinus [12]) | mortality at 600 µg/mL (Plutella xylostella [13]) [%] | mortality at 600 µg/mL (Tetranychus cinnabarinus [14]) [%]
1 | O=[N+]([O-])/N=C1\NCCN1Cc1ccc(Cl)nc1 [IMIDACLOPRID] | 100 | – | – | – | – | – | – | – | – | – | – | – | – | –
2 | CNC(=O)c1cc(Cl)cc(C)c1NC(=O)c1cc(Br)nn1-c1ncccc1Cl [CHLORANTRANILIPROLE] | – | 13.2 | 100 | 40.7 | 91.3 | 17.2 | 7.4 | 633 (≈ 1310 µM) | 29.9 | – | – | – | – | –
3 | Cc1cc(Cl)cc(C(=O)NNCc2ccccc2Cl)c1NC(=O)C(C)(C)C | – | 62.5 | – | 97.8 | – | 60.8 | 30.9 | 43.8 (≈ 107 µM) | 82.2 | Active | 51.7 | Active | 76 | 100
